ChEMBL document CHEMBL3244153, “Synthesis of arabinofuranosyl derivatives of 3-deazaguanine” (J Med Chem, 1979)

Columns and labels:
[1] = tested on: Sarcoma-180; test: Antitumor activity against mouse Sarcoma 180 cells allografted in mouse assessed as reduction in tumor growth at 100 mg/kg, ip qd for 8 days measured one day after last treatment relative to control; format: functional; conditions: Sarcoma-180, ip, route intraperitoneal, read-out: TGI
Summary of the method: (§1)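 Female CD mice (18-20 g) implanted subcutaneously with 3×10^7 Sarcoma 180 tumor cells in the right ventrolateral area. Doses tested were 100, 50, 25 and 12.5 mg/kg.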

[2] = tested on: Mus musculus; test: Toxicity in mouse allografted with mouse Sarcoma 180 cells assessed as mortality at 100 mg/kg, ip qd for 8 days measured one day after last treatment relative to control; format: organism-based; parameters: dose 100 mg/kg, route intraperitoneal; conditions: in vivo, 192 h; summary of the method: as §1
[3] = tested on: Sarcoma-180; test: Antitumor activity against mouse Sarcoma 180 cells allografted in mouse assessed as reduction in tumor growth at 50 mg/kg, ip qd for 8 days measured one day after last treatment relative to control; format: functional; conditions: Sarcoma-180, ip, route intraperitoneal, read-out: TGI; summary of the method: as §1
[4] = tested on: Sarcoma-180; test: Antitumor activity against mouse Sarcoma 180 cells allografted in mouse assessed as reduction in tumor growth at 25 mg/kg, ip qd for 8 days measured one day after last treatment relative to control; format: functional; conditions: Sarcoma-180, ip, route intraperitoneal, read-out: TGI; summary of the method: as §1
[5] = tested on: Sarcoma-180; test: Antitumor activity against mouse Sarcoma 180 cells allografted in mouse assessed as reduction in tumor growth at 12.5 mg/kg, ip qd for 8 days measured one day after last treatment relative to control; format: functional; conditions: Sarcoma-180, ip, route intraperitoneal, read-out: TGI; summary of the method: as §1
[6] = tested on: Mus musculus; test: Toxicity in mouse allografted with mouse Sarcoma 180 cells assessed as mortality at 50 mg/kg, ip qd for 8 days measured one day after last treatment relative to control; format: organism-based; parameters: dose 50 mg/kg, route intraperitoneal; conditions: in vivo, 192 h; summary of the method: as §1
[7] = tested on: Mus musculus; test: Toxicity in mouse allografted with mouse Sarcoma 180 cells assessed as mortality at 25 mg/kg, ip qd for 8 days measured one day after last treatment relative to control; format: organism-based; parameters: dose 25 mg/kg, route intraperitoneal; conditions: in vivo, 192 h; summary of the method: as §1
[8] = tested on: Mus musculus; test: Toxicity in mouse allografted with mouse Sarcoma 180 cells assessed as mortality at 12.5 mg/kg, ip qd for 8 days measured one day after last treatment relative to control; format: organism-based; parameters: dose 12.5 mg/kg, route intraperitoneal; conditions: in vivo, 192 h; summary of the method: as §1

SMILES | inhibition in vivo at 100 mg/kg [1] [%] | Activity [2] | inhibition in vivo at 50 mg/kg [3] [%] | inhibition in vivo at 25 mg/kg [4] [%] | inhibition in vivo at 12.5 mg/kg [5] [%] | Activity [6] | Activity [7] | Activity [8]
Nc1cc2c(ncn2[C@H]2O[C@H](CO)[C@@H](O)[C@@H]2O)c(=O)[nH]1 | 24.2 | Non-toxic |  |  |  |  |  | 
Nc1cc2c(ncn2[C@@H]2O[C@H](CO)[C@@H](O)[C@@H]2O)c(=O)[nH]1 | 16 | Non-toxic |  |  |  |  |  | 
Nc1cc2nc[nH]c2c(=O)[nH]1 [DEZAGUANINE] | 89.6 | Toxic | 74.2 | 78.2 | 46.2 | Non-toxic | Non-toxic | Non-toxic
Nc1cc2ncn([C@H]3O[C@H](CO)[C@@H](O)[C@@H]3O)c2c(=O)[nH]1 | 0 | Non-toxic |  |  |  |  |  | 
Nc1cc2ncn([C@@H]3O[C@H](CO)[C@@H](O)[C@@H]3O)c2c(=O)[nH]1 | 5.6 | Non-toxic |  |  |  |  |  | 
